Compounds with a hit are over-represented: about 9.6% of the library has one in this group of screens.
b-catenin transl – modulators of beta-catenin nuclear translocation, primary screen, imaging, HeLa cells, immunofluorescence, high-content; nuclear translocation activity, % at 5 µM; AID 1665, 2009; actives 0.3% (n = 190,000);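 active = nuclear translocation activity above 50% at 5 µM, with a well cell count of 50 or more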;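 also: per-cell ratio of nuclear to cytoplasmic median beta-catenin stain intensity; plate controls were DMSO negative control for no effect and GSK-3 inhibitor IX positive control for full effect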
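System: HeLa cells, endogenous beta-catenin; compound dosing: 5 µM primary single dose, 0.1% DMSO, 0.02–20 µM confirmation series; incubation: 24 h compound exposure at 37°C, 5% CO2; signal: beta-catenin immunofluorescence imaging with DAPI; evaluation: % activation, nuclear-to-cytoplasmic median beta-catenin signal ratio per cell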
MT stabilize HCS – microtubule stabilizers in HeLa cells, primary screen, imaging, high-content imaging | AID 2205, 2009 | % tubulin-high responders, % at 10 µM | HeLa tubulin immunostaining HCS, 24 h; share of cells brighter than vehicle mean+2SD | actives 0.83% (n = 200,000);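 active = plate Z-score above 3 for both tubulin-high and condensed-nucleus cell shares, with cell loss under 80%, at 10 µM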;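 also: anti alpha tubulin signal scored within the nucleus-defined area of each cell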
BaF3 tox – parental Ba/F3 cell viability inhibition, counter-screen for JAK2V617F inhibitor project, murine pro-B, CellTiter-Glo luminescence; CellTiter-Glo ATP luminescence; inhibition, % at 5.6 µM; actives 1.1% (n = 220,000); AID 1486, 2009;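 active = inhibition above a per-campaign cutoff, the mean inhibition of all tested compounds plus 3 SD, cut at about 27% in these data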;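 also: 0% = DMSO wells and 100% = JAK Inhibitor I control wells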
APP 5UTR inh – inhibitors of APP translation via 5'UTR reporter, primary screen, APP 5'UTR luciferase, SH-SY5Y cells; SH-SY5Y APP 5'UTR-luciferase reporter, luminescence; inhibition, % at 2 µM; actives 0.82% (n = 190,000);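 active = inhibition above a set limit, derived from the sample mean plus 3 SD, cut at about 45% in these data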
Ba/F3 V617F tox – reduced viability of JAK2V617F-dependent Ba/F3 cells, primary screen, JAK2V617F inhibitor project, cell-based, Ba/F3 EpoR-JAK2V617F, luminescence | AID 1446, 2008 | actives 1.1% (n = 220,000) | inhibition, % at 5.6 µM | ATP luminescence;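 active = inhibition above the campaign mean plus 3 SD over all tested compounds, cut at about 24% in these data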;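 also: cytokine-independent growth of Ba/F3 cells driven by EpoR plus mutant JAK2; 0% = DMSO-treated cells and 100% = JAK inhibitor I control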
Lmaj promast – Leishmania major promastigote growth inhibition, primary screen; Leishmania major promastigotes, resazurin fluorescence viability; inhibition, % at 10 µM; actives 9% (n = 200,000); AID 1063, 2008; in the data active = inhibition above about 50%;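 also: promastigotes grown with compound for 44 hours at 28 °C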
* = called active by the depositor; . = not tested or not shown.

SMILES | b-catenin transl | MT stabilize HCS | BaF3 tox | APP 5UTR inh | Ba/F3 V617F tox | Lmaj promast
COCCn1nnnc1CN(CCc1ccc(OC)c(OC)c1)Cc1cc2ccc(C)cc2[nH]c1=O | 1 | 3 | 4 | 16 | 4 | 97*
CCCCN(CC)CCCNC(=O)c1cc2cc3ccc(OC)cc3nc2o1 | -1 | 2 | 9 | 7 | 4 | 96*
Cc1ccc(C(=O)NCC(=O)OCC(=O)NC2CCCC(C)C2C)s1 (stereo not drawn) | -2 | 4 | -1 | 16 | -4 | -7
CCOC(=O)C1(Cc2ccccc2)CCN(Cc2cc(OC)c3c(c2)OCO3)CC1 | 0 | 3 | 5 | -23 | 1 | 91*
Oc1nc(-c2ccc(Br)cc2)n2ccncc12 | -5 | 4 | 2 | -15 | -2 | -1
O=C(Cc1ncon1)Nc1ccc(F)c(F)c1F | -1 | . | 3 | . | -4 | .
C/C=C\C(=O)Nc1cccc(C2=NOC3(C2)C[C@@H](C(N)=O)N(C(=O)c2ccc(OC)cc2)C3)c1 (stereo partly drawn) | 0 | . | . | . | . | .
COc1ccccc1CN1C[C@@H]2C[C@@H](c3ccc(C)c(C)c3)N3CCC[C@@]23C1=O | -2 | 1 | 3 | -14 | -1 | 33
COc1ccc(OCCOCCN2CCOCC2)cc1 | . | 2 | 8 | -1 | 6 | -1
CCC(C)N1C(=O)CCC1C(=O)O (stereo not drawn) | 0 | 4 | 3 | -26 | -3 | 0
CC(=O)Oc1ccc(N2C(=O)C3C(C2=O)C(C(=O)c2ccc(Cl)cc2)N2CCCC32)cc1 (stereo not drawn) | -2 | . | -11 | . | -3 | .
O=C(N/N=C\c1c(O)ccc2ccccc12)c1ccc(S(=O)(=O)N2CCCCC2)cc1 | 4 | 3 | 9 | 86* | -3 | 100*
COc1cc(/C(C)=N/NC(=O)CSc2nncn2C)ccc1OCc1ccccc1Cl | 2 | 2 | 6 | -27 | 3 | 73*
Cc1ccc(S(=O)(=O)C(NC(=O)c2ccccc2)=C(Cl)Cl)cc1 | . | 3 | 2 | -8 | 1 | 62*
CC(C)(C)c1ccc(OCC(=O)O)cc1 | -1 | 3 | 4 | -15 | 1 | -6
Cc1ccc(N=C2NC(=O)/C(=C/C=C/c3ccco3)S2)cc1 | 6 | 2 | 5 | -16 | -1 | 1
COCC(=O)N(c1ccccc1)C(C)C(=O)OC (stereo not drawn) | -1 | 1 | 8 | -6 | 4 | -4
COc1ccc(/C=N/NC(=O)c2ccc3nc[nH]c3c2)cc1OC | 2 | . | -2 | . | 2 | .
O=[N+]([O-])c1ccc(OC(F)F)c(/C=N/n2cnnc2)c1 | -3 | . | 2 | . | -3 | .
COCCN1C=C(C(=O)OC)C(c2cc3c(cc2Br)OCO3)C(C(=O)OC)=C1 | . | 2 | 3 | 13 | 1 | 62*
COc1ccc(-c2c(C(F)(F)F)oc3c(CN4CCN(C)CC4)c(O)ccc3c2=O)cc1 | 0 | 1 | 4 | -6 | 0 | 100*
Oc1ccc2ccccc2c1C=NC1CCCCC1 | -2 | 7 | 7 | -7 | 5 | 62*
COc1cc([N+](=O)[O-])cc(/C=N/NC(=O)c2ccc(NC(=O)c3ccc(C)cc3)cc2)c1O | -1 | 23 | 1 | 87* | -1 | 29
O=[N+]([O-])c1ccc(O)c(/C=N/Nc2ccccn2)c1 | 23 | 4 | 34* | 76* | 68* | 89*
Cc1cc(N2CCN(C3CCCCC3)CC2)nc2cccc(O)c12 | -3 | 5 | 1 | -13 | -2 | 85*
SMILES | b-catenin transl | MT stabilize HCS | BaF3 tox | APP 5UTR inh | Ba/F3 V617F tox | Lmaj promast
COC(=O)CN(C#N)c1nc(NC(C)C)nc(OC)n1 | -2 | 3 | 32* | 6 | 41* | 0
Cn1c(=O)n(C)c2cc(S(=O)(=O)NCc3ccccc3)ccc21 | -7 | 2 | 5 | -7 | 4 | 99*
FC(F)(F)c1ccc(Cl)c(N/N=C/c2ccc(N3CCOCC3)s2)c1 | 1 | 2 | 6 | -13 | 0 | 98*
O=C1Nc2ccccc2C1(O)Cc1ccccn1 (stereo not drawn) | 0 | . | -3 | . | 1 | .
Cc1ncn(C23CC4CC(CC(C4)C2)C3)n1 | 0 | 4 | 0 | -2 | -2 | 11
CN(Cc1cc(-c2ccccc2)on1)C(=O)c1cc(COc2c(F)cccc2F)on1 | 1 | 1 | 1 | -40 | 0 | -5
Cc1ccc(C(=O)C(O)C(c2ccc(C)cc2)N2CCCCC2)cc1 (stereo not drawn) | 0 | 8 | 1 | -10 | -5 | 9
C/C(Cn1nnc([N+](=O)[O-])n1)=N\NC(=O)c1ccccc1 | 0 | 3 | 0 | -38 | 2 | 84*
COc1ccc(OC)c(S(=O)(=O)N2CCC(C(=O)NCc3ccccc3)CC2)c1 | -1 | 6 | -1 | -12 | -3 | -2
Cc1cc(Cl)c(S(=O)(=O)Nc2ccc3c(c2)OCO3)cc1OCC(N)=O | -1 | 4 | 10 | 3 | 4 | 0
O=C(/C=C/c1ccco1)NC(=S)Nc1cccc(-c2nc3ccccc3o2)c1 | 54* | 28* | 2 | 31 | -4 | 14
CCOC(=O)Cc1csc(NS(=O)(=O)c2ccc(OC)cc2)n1 | 1 | 4 | 4 | 19 | -2 | -8
C=CCc1ccccc1OCC(O)CN1CCN(c2ccccc2F)CC1 (stereo not drawn) | -2 | 2 | 0 | -6 | -4 | 69*
COc1ccc(CCNC(=S)N2CCC(Cc3ccccc3)CC2)cc1OC | 1 | 3 | 8 | -3 | -3 | 5
CC(C)n1c(-c2ccc(N(C)C)cc2)nc2ccccc21 | -3 | 2 | 2 | -170 | -4 | 50*
COc1cc(/C=N/NC(=O)COc2ccccc2[N+](=O)[O-])ccc1OC(=O)c1ccco1 | -1 | 2 | 1 | 9 | -4 | 57*
Cc1ccc2c(c1)[nH]c1c(N3CCN(Cc4ccccc4)CC3)ncnc12 | -2 | 4 | 12 | -7 | 2 | 97*
Cc1nn(Cc2ccc(Cl)cc2)c(C)c1NC(=O)c1cc(-c2ccco2)on1 | -2 | 4 | 3 | -1 | -1 | 3
CN1CCC(C2(O)c3ccccc3CCc3ccccc32)CC1 | . | 3 | 5 | -23 | -3 | 5
COc1cc2c(cc1OC)CN(c1ccc(-c3ccccc3OC)nn1)CC2 | -3 | 6 | 3 | 3 | 3 | 100*
COC(=O)C1=C(N)OC2=C(C(=O)CC(C)(C)C2)C1c1ccccc1OCC#N (stereo not drawn) | -1 | 4 | -4 | -14 | -1 | 3
CCn1c(CNc2ccc(F)cc2)nnc1SCCN1CCCCC1 | -2 | 5 | 93* | -7 | -3 | 7
O=C(c1cccs1)N1CCN=C1SCc1ccccc1F | -4 | 3 | 5 | 4 | -4 | -3
COc1cccc(C(=O)Nc2ccc(C3CC3(Cl)Cl)cc2)c1 (stereo not drawn) | -2 | 3 | 11 | -94 | 2 | 1

Assay outcomes deposited in PubChem BioAssay by several laboratories.
